Data published in paper PMC8463510 (Acta Pharmaceutica Sinica. B, 2021).
In brackets after ≈: the same amount, converted by molar mass.

Experiments:
[1] = azilsartan loaded in CD-MOF, SD rats; cited from earlier work
[2] = azilsartan loaded in CD-MOF; cited from earlier work
[3] = Apparent solubility in vitro; assay type: physicochemical; conditions: thermodynamic from solid; for solubility at 2 h: 25 °C
[4] = Oral pharmacokinetics / bioavailability in rats; assay type: in vivo; conditions: male, Sprague-Dawley, rat, plasma, 4 mg/kg
Method in brief: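 Male SD rats (250 ± 50 g), fasted 12 h with water, randomised to groups, n = 6. Test compound or its cyclodextrin/CD-MOF formulations were suspended in 0.5% CMC-Na and given orally at 4 mg/kg (as parent). Orbital blood was taken into heparin at 0–24 h, and plasma stored at −80 °C. Progesterone internal standard, acidified-acetonitrile precipitation, HPLC–MS/MS MRM positive ion (m/z 319.2 → 273.2). PK by […] analysis; mean ± SD.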

SMILES | bioavailability, times that of API [1] | apparent solubility, times of the API [2] | solubility at 2 h ([3]; pH 1, simulated gastric fluid) | solubility at 2 h ([3]; pH 4.5, aqueous buffer) | solubility at 2 h ([3]; pH 6.8, aqueous buffer) | solubility ([3]; KOH solution, pH 11, aqueous buffer) | solubility at 2 h ([3]; distilled water, water) | AUC(0-t) [4] | Cmax [4] | Tmax [4]
CCOc1nc2cccc(C(=O)O)c2n1Cc1ccc(-c2ccccc2-c2noc(=O)[nH]2)cc1 [azilsartan] | 9.7 times | 340 times | – | – | – | – | – | – | – | –
C[C@@]12CC[C@@H]3[C@@](CC[C@H]4[C@@]3(C)CCC[C@@]4(C)C(=O)O)(CC1=O)C2 [STV, Isosteviol] | – | – | < 0.02 µg/mL | < 0.02 µg/mL | 20.1 µg/mL (≈ 63 µM) | 240 µg/mL (≈ 753 µM) | 0.13 µg/mL (≈ 0.407 µM) | 590 ng·h/mL | 61 ± 39 ng/mL | 3.01 h
